The source made the active and inactive calls. No cut-off for these calls is given here.
How the values were obtained:
[1] = Reduction in cholesterol level in lysosomal storage organelles of NPC1 deficient chinese hamster CT60 cells at 10 uM by LSO compartment ratio assay; format: functional, Cricetulus griseus; set-up: scale not given: the % may be the effect or the level left
[2] = Effect on cholesterol esters content in NPC1 deficient chinese hamster CT60 cells assessed as ratio of cholesteryl esters level in treated to untreated control at 10 uM by gas chromatography; format: functional, Cricetulus griseus
In short: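 CT60 cells exposed to 10 µM for 18 h alongside solvent (DMSO) controls. Total cellular cholesteryl ester measured by GC and expressed per µg cell protein. Reported relative to solvent-treated cells.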

Cricetulus griseus [3] = species: Cricetulus griseus; assay: Increase in cholesterol efflux in chinese hamster TRVb1 cells expressing human transferrin receptor at 10 uM after 18 hrs by [3H]cholesterol incorporation assay; format: functional
In short: (§1)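 Cells labeled 24 h with 1 µCi/ml [3H]-cholesterol, then incubated 18 h with 10 µM compound. Efflux went to serum acceptors. Efflux is supernatant radioactivity divided by supernatant plus cell-monolayer radioactivity, compared with solvent-treated control cells.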

[4] = Reduction in cholesterol level in lysosomal storage organelles of NPC1 deficient chinese hamster CT43 cells at 10 uM by LSO compartment ratio assay; format: functional, Cricetulus griseus; set-up: scale not given: the % may be the effect or the level left
[5] = Inhibition of LDL endocytosis in NPC1 deficient chinese hamster CT60 cells assessed as ratio of DiI-labeled LDL level in treated to untreated control at 10 uM after 35 mins by fluorimetry; format: functional, Cricetulus griseus
In short: (§2)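 CT60 or 25RA cells incubated with compound together with DiI-labeled LDL, either 35 min (short) or 18 h (long). Uptake quantified as DiI fluorescence intensity per cell area and normalized to the mean of solvent (DMSO)-treated samples.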

[6] = Inhibition of LDL endocytosis in wild type chinese hamster 25RA cells assessed as ratio of DiI-labeled LDL level in treated to untreated control at 10 uM after 35 mins by fluorimetry; format: functional, Cricetulus griseus; in short: as §2
[7] = Inhibition of LDL endocytosis in NPC1 deficient chinese hamster CT60 cells assessed as ratio of DiI-labeled LDL level in treated to untreated control at 10 uM after 18 hrs by fluorimetry; format: functional, Cricetulus griseus; in short: as §2
CT60 = assay: Increase in cholesterol efflux in NPC1 deficient chinese hamster CT60 cells at 10 uM after 18 hrs by [3H]cholesterol incorporation assay; format: functional, cell-based; conditions: Cricetulus griseus; in short: as §1
[8] = target: T1, Sterol O-acyltransferase 1 (Cricetulus griseus) (UniProt Q60457); assay: Increase in ACAT-induced cholesterol esterification in NPC1 deficient chinese hamster CT60 cells assessed as ratio of [14C]oleic acid incorporation in treated to untreated control at 10 uM; format: cell-based
T1 sequence (whole entry): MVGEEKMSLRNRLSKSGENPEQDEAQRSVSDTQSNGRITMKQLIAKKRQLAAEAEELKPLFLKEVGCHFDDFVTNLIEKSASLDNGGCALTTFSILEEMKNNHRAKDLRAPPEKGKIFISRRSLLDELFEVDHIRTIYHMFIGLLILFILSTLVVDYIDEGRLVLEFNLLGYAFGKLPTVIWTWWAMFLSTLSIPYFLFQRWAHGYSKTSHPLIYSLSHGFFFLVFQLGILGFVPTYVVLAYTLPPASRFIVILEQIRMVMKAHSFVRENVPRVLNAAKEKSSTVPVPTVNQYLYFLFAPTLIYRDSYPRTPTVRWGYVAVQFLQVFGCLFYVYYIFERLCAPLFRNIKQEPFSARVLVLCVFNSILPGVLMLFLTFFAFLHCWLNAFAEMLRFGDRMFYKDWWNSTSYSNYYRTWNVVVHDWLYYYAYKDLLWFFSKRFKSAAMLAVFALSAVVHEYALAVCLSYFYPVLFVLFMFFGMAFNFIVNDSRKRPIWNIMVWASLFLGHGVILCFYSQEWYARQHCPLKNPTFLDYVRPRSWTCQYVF
In short: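 CT60 cells treated 18 h at 10 µM. ACAT esterification measured as incorporation of [14C]-oleic acid into cholesteryl-[14C]-oleate, normalized to cellular protein. Expressed relative to solvent-treated controls.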

Cricetulus griseus [9] = species: Cricetulus griseus; assay: Increase in cholesterol efflux in wild type chinese hamster 25RA cells with SCAP gene gain of function mutation at 10 uM after 18 hrs by [3H]cholesterol incorporation assay; format: functional; in short: as §1
[10] = Inhibition of LDL endocytosis in NPC1 deficient chinese hamster cells assessed as ratio of DiI-labeled LDL level in treated to untreated control at 10 uM after 18 hrs by fluorimetry

SMILES: O=C(O)c1ccc(N2C(=O)/C(=C\c3ccc(-c4ccc(Br)cc4)o3)C=C2c2ccccc2)cc1
- Activity [1]: 30%
- Ratio [2]: 1.05
- Activity (Cricetulus griseus [3]): Active
- Activity [4]: 80%
- Ratio [5]: 0.93
- Ratio [6]: 1.16
- Ratio [7]: 0.59
- Activity (CT60): Active
- Ratio [8]: 1.49
- Activity (Cricetulus griseus [9]): Active
- Ratio [10]: 0.67
